Results taken from article PMC4497517 (Proteins, 2009).
“Also recorded” adds a separate entry of the source. Where a SMILES comes first, the peptide text is derived from it.

Assays:
cdk2/cyclin E complex [1] = molecular target: T1, cdk2/cyclin E complex (Homo sapiens, UniProt P24941); experiment: Phosphorylation of RNAPII CTD; assay type: biochemical
Method in brief: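 C81 cell lysate was fractionated on Superose 6 size exclusion, and cdk2 fractions 28–32 were pooled with test peptide (0.01, 0.1, 1, 10 μM). Cyclin E was immunoprecipitated overnight at 4°C (1 μg antibody, ~100 ng active cdk2/cyclin E), captured on protein A/G beads and washed. Kinase reaction: 20 μl, 1 hr, 37°C, GST-CTD substrate, (γ-32P) ATP. Products run on 4–20% Tris-glycine gel, dried, 32P bands counted by phosphorimager.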

cdk2/cyclin E complex [2] = molecular target: T1, cdk2/cyclin E complex; settings: cited from earlier work
[3] = test system: RNA polymerase II (RNAPII) serine 5; settings: by disrupting cdk2/cyclin E complex formation; cited from earlier work
cdk2 = settings: cited from earlier work
cdk2 K178A = settings: cited from earlier work
cdk2 Y180A = settings: cited from earlier work
cdk2 R126A = settings: alanine mutation experiment; cited from earlier work

Compound	IC50 (cdk2/cyclin E complex [1]) [µM]	Disruption of cdk2/cyclin E complex (cdk2/cyclin E complex [2])	Inhibition of phosphorylation of serine 5 of RNAPII [3]	Interaction with cdk2 (cdk2)	Binding affinity to mutant (cdk2 K178A)	Binding affinity to mutant (cdk2 Y180A)	Effect of R126A mutation on peptide binding (cdk2 R126A)
CC(C)C[C@H](NC(=O)[C@H](C)NC(=O)[C@H](C)NC(=O)[C@@H](N)CC(C)C)C(=O)N[C@@H](CO)C(=O)O [LAALS] (H-LAALS-OH)	4.26	–	–	–	–	–	–
TAALS	–	disrupts the cdk2/cyclin E complex; also recorded: succeeded in partially breaking the cdk2/cyclin E complex	inhibits the phosphorylation of serine 5 of RNA polymerase II (RNAPII)	interacts directly with cdk2	dramatic reduction in their binding affinity	dramatic reduction in their binding affinity	does not participate significantly in the peptide binding; also recorded: does not affect the binding of peptide TAALS
